Source: PubChem
This is a sample that favours compounds with a hit; in the whole collection about 1.9% have one here.
FGF22 binding: binders of human FGF22 protein, primary screen, FGF22 synaptogenesis inhibitor project, biophysical, thermal shift, single point; 340,000 tested, 1.5% active; activity (Tm shift, normalised), % at 9.99 µM; recombinant FGF22 thermal shift, SYPRO orange fluorescence; percent of sucrose octasulfate shift, DMSO zero; AID 651658, 2012;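 active means mean Tm shift, scaled 0 neutral to 100 positive control, at about 1.3% or above, every replicate too, limit read from the data; inconclusive means no clear call, values can overlap the other calls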
ARFGAP1 inhibitor: inhibitors of rat ARFGAP1 GAP activity, primary screen, biochemical, fluorescence polarization, GDP tracer; 360,000 tested, 0.26% active; inhibition, % at 16.5 µM; Arfgap1-stimulated ARF1 GTP hydrolysis, GDP FP detection;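 active means inhibition above a per-plate limit, mean inhibition of low control wells plus 3 SD, cut at about 25% in these data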
Target sequence (Q62848 1-136 limits assumed): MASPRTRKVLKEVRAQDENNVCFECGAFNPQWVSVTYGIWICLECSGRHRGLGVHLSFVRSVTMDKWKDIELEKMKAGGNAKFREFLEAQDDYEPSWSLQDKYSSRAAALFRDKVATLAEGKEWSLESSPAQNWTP
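Assay system: purified rat His6-Arfgap1 residues 1-136 (GAP domain); Reagent: human Δ17 ARF1 bound to GTP; Dosing: 16.5 µM single point, 1.26% DMSO; Times: GTP hydrolysis reaction 2 h at 25 °C; Signal: FP, GDP Alexa 633 tracer displaced from anti-GDP antibody, 620/688 nm; Measure: % inhibition from polarization.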
Efflux pump inh: inhibitors of Candida efflux pumps in yeast, primary screen, S. cerevisiae, Nile Red, multiplex | S. cerevisiae Candida pump triplex | inhibition, % at 10 µM | 330,000 tested, 0.44% active;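 active means plate passing quality check with inhibition over a set limit, or well fluorescence over plate mean plus 4 SD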;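 further: Nile Red retained in pooled yeast measured as flow cytometry median fluorescence; higher means more Nile Red kept so more efflux inhibition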
ASAP1 inh: inhibitors of human ASAP1 ArfGAP activity, primary screen, biochemical, fluorescence polarization; Arf-GAP with SH3 domain, ANK repeat and PH domain-containing protein 1 (Homo sapiens), …; ASAP1-stimulated ARF1 GTP hydrolysis, GDP FP detection; inhibition, % at 16.5 µM; 360,000 tested, 0.19% active; in the data active means inhibition above about 25%
Rtt109 HAT inh: inhibitors of C. albicans Rtt109/Vps75 HAT, primary screen, biochemical, ThioGlo CoA-SH fluorescence, plate reader | Histone acetyltransferase RTT109 (Candida albicans (strain SC5314 / ATCC MYA-2876)), … | purified Rtt109/Vps75, 4 h | inhibition, % at 34.9 µM | 330,000 tested, 0.16% active | AID 540336, 2011;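 active means inhibition of at least 50% in every replicate; inconclusive means best replicate reaches 50% inhibition but some replicates fall short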
Target sequence (Q5AAJ8 whole entry, looked up): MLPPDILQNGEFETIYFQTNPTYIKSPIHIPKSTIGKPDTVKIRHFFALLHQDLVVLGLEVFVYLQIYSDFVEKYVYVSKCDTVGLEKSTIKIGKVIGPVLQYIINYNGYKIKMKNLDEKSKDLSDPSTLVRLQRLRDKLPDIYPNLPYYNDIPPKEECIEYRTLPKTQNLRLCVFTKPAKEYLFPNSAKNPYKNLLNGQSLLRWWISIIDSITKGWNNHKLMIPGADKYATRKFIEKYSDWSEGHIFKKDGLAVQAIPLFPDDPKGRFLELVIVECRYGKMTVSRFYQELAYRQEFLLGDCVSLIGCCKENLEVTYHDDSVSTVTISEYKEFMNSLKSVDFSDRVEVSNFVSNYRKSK
ARFGAP1 inh conf: ARFGAP1 inhibitor hit confirmation, biochemical, fluorescence polarization, triplicate. AID 651608, 2012. ARFGAP1-stimulated ARF1 GTP hydrolysis, GDP tracer FP. inhibition, % at 16.5 µM. shares compounds with ARFGAP1 inhibitor. 890 tested, 30% active;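 active means average inhibition over triplicates above the hit cutoff set in the earlier primary screen, cut at about 25% in these data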
Numbers stand for hits; – = inactive; ? = inconclusive; · = not tested or not shown; + = active, no number.

SMILES | FGF22 binding | ARFGAP1 inhibitor | Efflux pump inh | ASAP1 inh | Rtt109 HAT inh | ARFGAP1 inh conf
O=[N+]([O-])c1ccc(N/N=C2\CC3CC=CC23)cc1 (stereo unspecified) | – | 28 | – | – | – | –
O=c1c(-c2ccccc2)coc2c(CN3CCCC3)c(O)ccc12 | · | – | – | – | – | ·
O=C(Cn1c(=O)oc2ccccc21)Nc1ccc(Cl)cc1Cl | – | 25 | – | – | – | –
COCC(=O)Nc1ccc2c(c1)OC[C@@H](C)N(C(=O)c1cnccn1)C[C@@H](C)[C@H](OC)CN(C)C2=O | – | · | · | · | · | ·
CC(=O)Nc1ccc(NC(=O)c2cc(=O)c3cc(C)c(C)cc3o2)cc1 | – | 29 | – | – | – | –
CC(C)N(c1ccccc1)c1ccc(NC(=O)CCl)cc1 | – | – | – | – | – | ·
Cc1nn2c(C(F)(F)F)c3c(nc2c1-c1ccccc1)CCC3 | · | – | – | – | – | ·
COc1ccc(OC)c(NC(=O)CCCN2C(=S)NC(C)(C)CC2C)c1 (stereo unspecified) | – | – | – | – | – | ·
O=C(Nc1ccc2oc(=O)ccc2c1)c1ccc(-c2cccc([N+](=O)[O-])c2)o1 | – | 71 | – | 63 | · | 107
O=C(Cc1ccccc1)N1C[C@@H]2[C@H](c3ccccc31)[C@@H](CO)N2C(=O)c1ccc(F)cc1 | – | · | · | · | · | ·
CCOC(=O)Cc1csc(NC(=O)CSc2ncnc3c2cnn3-c2ccccc2Cl)n1 | · | 35 | · | – | – | –
O=C(O)c1ccc(N2C(=O)/C(=C/C=C/c3ccccc3)SC2=S)cc1 | – | – | – | – | · | ·
Cn1c2ccccc2c(=O)c2ccc(-c3ccc4c(c3)OCO4)cc21 | – | 37 | – | – | – | 90
NC1=NC(=O)/C(=C/c2cccc(-c3ccc(S(N)(=O)=O)cc3)c2)S1 | · | 28 | – | – | – | –
Cc1sc2nc(SCC(=O)N3CC(C)OC(C)C3)n(C)c(=O)c2c1C (stereo unspecified) | – | 26 | – | – | – | –
O=C(NCc1ccccc1)C(c1ccc(-c2ccccc2)cc1)n1c(=O)c(-c2cc3ccccc3[nH]2)nc2ccccc21 (stereo unspecified) | – | – | · | – | · | ·
COc1ccc(CNC(=O)c2sc(=O)n(Cc3ccc(-c4ccccc4)cc3)c2C)cc1OC | – | 26 | · | – | · | –
O=C(Nc1ccc(-c2nc3ccccc3[nH]2)cc1)c1ccc2c(c1)OCO2 | – | 26 | – | – | – | 32
CCCCn1c(N)c(N(CCC(C)C)C(=O)CSc2nc3ccccc3n2C)c(=O)[nH]c1=O | – | – | · | – | – | ·
CSCCC(NC(=O)OCc1ccccc1)C(=O)NCc1cccnc1 (stereo unspecified) | – | 25 | – | – | – | –
Cc1ccc2[nH]c3c(=O)n(CC(=O)N4CC(C)CC(C)C4)ncc3c2c1 (stereo unspecified) | – | 31 | – | – | – | 41
O=C(CCc1c[nH]c2ccccc12)Nc1ccc(Nc2ccccc2)cc1 | 1.4 | 27 | · | – | · | –
COc1ccc(/C=N/OCc2nc3c4c(ncn3n2)Oc2ccc3ccccc3c2C4c2ccccc2)cc1 (stereo unspecified) | · | – | – | – | – | ·
CNC[C@H]1Oc2ccc(NS(=O)(=O)c3ccc(Cl)cc3)cc2CC(=O)N([C@H](C)CO)C[C@@H]1C | – | · | · | · | · | ·
Cc1c(O)ccc2c(O)c(NC(=O)c3ccc4c(c3)CCC(C)(C)O4)c(=O)oc12 | – | 40 | – | – | – | –
SMILES | FGF22 binding | ARFGAP1 inhibitor | Efflux pump inh | ASAP1 inh | Rtt109 HAT inh | ARFGAP1 inh conf
Cc1ccc2c(c1)NC(=O)c1cc([N+](=O)[O-])ccc1O2 | – | – | – | – | – | ·
COc1ccc(OC)c(-n2nnnc2SCC(=O)Nc2ccc3c(c2)OCCO3)c1 | · | 49 | – | – | – | 45
COc1ccc2[nH]c(C(=O)O)c(NS(=O)(=O)c3ccc(F)cc3)c2c1 | – | – | – | – | – | ·
C=CCN(CC=C)C(=S)Nc1ccc2nsnc2c1 | – | 32 | – | – | · | –
O=C1Nc2ccccc2CCc2ccccc21 | – | – | – | – | – | ·
Cc1cccc(CC(=O)NC2CCS(=O)(=O)C2)c1 (stereo unspecified) | – | – | – | – | – | ·
CCN1C(=O)c2cccc3c(S(=O)(=O)N(C(=O)c4ccncc4)c4ccc(OC)cc4)ccc1c23 | – | – | – | – | – | ·
CC1CCC2(CC1)NC(=O)N(CC(=O)c1ccc[nH]1)C2=O (stereo unspecified) | · | – | – | – | – | ·
CN1C[C@H]2[C@@H](c3ccccc31)[C@@H](CO)N2Cc1ccccc1F | – | · | · | · | · | ·
O=C1Cc2ccccc2C(=O)N1 | – | 26 | · | 36 | · | 28
COc1ccc(OC)c(C(C(=O)NC2CCCCC2)N(C(=O)c2snc(C(N)=O)c2N)c2ccccc2OC)c1 (stereo unspecified) | – | – | – | – | – | ·
Cc1cc(C)c2c(=N)c3ccccc3n(CCCCCCCCn3c4ccccc4c(=N)c4c(C)cc(C)nc43)c2n1 | – | 26 | · | – | – | –
Cc1ccc(CSc2ncnc3ccccc23)cc1 | – | 25 | – | – | – | –
CCOc1cc2nc(-c3ccc(OC)c(OC)c3)nc(N3CCOCC3)c2cc1OC | · | 26 | – | – | · | –
COc1ccc(NC(C)=O)cc1S(=O)(=O)N1CCn2cccc2C1C (stereo unspecified) | – | – | – | – | – | ·
CCOC(=O)c1ccc(N(C(=O)c2ccco2)C(C(=O)NC2CCCC2)c2ccncc2)cc1 (stereo unspecified) | – | – | – | – | – | ·
CCOc1cc(/C=N/n2c(C)nnc2C)ccc1O | – | 28 | – | – | – | –
COc1ccc(CN(C)C[C@@H]2OCCCC[C@H](C)Oc3ccc(NS(=O)(=O)c4cccs4)cc3C(=O)N([C@H](C)CO)C[C@H]2C)cc1 | – | · | · | · | · | ·
CC(=O)c1ccc(OCc2cc(C(=O)N3CCC[C@H]3CO)no2)cc1 | – | – | – | – | – | ·
[O-]/C(=C(\C(=S)Nc1ccc(SC(F)F)cc1)[n+]1ccccc1)c1cc(Cl)ccc1Cl | – | – | – | – | – | ·
CN1CCN(C(=O)c2sc(=S)n(-c3ccccc3)c2N)CC1 | · | – | – | – | – | ·
CNC(=O)c1[nH]cnc1C(=O)Nc1ccc(F)cc1 | – | – | – | – | – | ·
